Sampled rows, rich in hits. Any-hit rate of the full collection: about 1.7%.
DNMT1 block = human DNMT1 methyltransferase inhibitors, primary screen, biochemical, molecular beacon, fluorescence, HinP1I cleavage, uHTS; inhibition (reported as % activation of signal), % at 10 µM; DNA (cytosine-5)-methyltransferase 1 (Homo sapiens), P26358; actives 0.83% (n = 360,000); in the data active = inhibition above about 50%
SUMO1 PPI mod = modulators of SUMO1 protein-protein interactions, primary screen, biochemical, uHTS. SUMO1 binding to a labelled peptide, TR-FRET, 1 h. inhibition, % at 20 µM. actives 0.33% (n = 360,000); in the data active = inhibition above about 37%
Target sequence (P63165 whole entry, looked up): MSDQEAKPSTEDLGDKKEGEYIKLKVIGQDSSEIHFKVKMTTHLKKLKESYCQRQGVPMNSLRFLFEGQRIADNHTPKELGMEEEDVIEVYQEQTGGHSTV
STEP block = STEP phosphatase inhibitors, primary screen, biochemical, fluorescence intensity, uHTS | Tyrosine-protein phosphatase non-receptor type 5 (Homo sapiens), P54829 | inhibition, % at 20 µM | recombinant STEP, OMFP fluorogenic substrate | actives 0.25% (n = 360,000);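 active = inhibition at 20 µM, scaled per plate between control wells, above about 37%, limit read from the data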;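 also: 0% = DMSO with enzyme and substrate and 100% = substrate only without enzyme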
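Measure: Control-normalized % inhibition with plate pattern correction | Test system: STEP phosphatase, cell-free reaction | Medium: pH 6.0 Bis-Tris with DTT and Tween 20 | Technique: Fluorescence, 480/540 nm | Times: Reaction 20 min, ambient temperature | Doses: Single compound dose of 20 µM, 1% DMSO final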
Scp1 inh = Scp-1 phosphatase inhibitors, primary screen, biochemical, colorimetric, uHTS; Carboxy-terminal domain RNA polymerase II polypeptide A small phosphatase 1 (Homo …; Recombinant Scp1, phosphopeptide, malachite green phosphate absorbance; inhibition, % at 20 µM; actives 0.88% (n = 340,000);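 active = inhibition above about 50% at 20 µM, limit read from the data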;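 also: plate controls were DMSO wells with enzyme for no effect and wells lacking enzyme for full effect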
Target sequence (Q9GZU7 76-261 limits assumed): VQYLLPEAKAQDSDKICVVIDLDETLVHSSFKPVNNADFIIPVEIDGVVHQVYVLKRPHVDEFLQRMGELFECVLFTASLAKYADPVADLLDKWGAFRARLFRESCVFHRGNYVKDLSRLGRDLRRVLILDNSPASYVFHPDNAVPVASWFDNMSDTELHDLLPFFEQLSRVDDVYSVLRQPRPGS
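assay system = SCP-1 phosphatase catalytic domain, residues 76-261 | buffer or medium = 50 mM Tris acetate pH 5.5, 0.005% Tween-20, 10 mM MgCl2 | incubation = enzyme reaction 45 min at room temperature, colour 5 min, stabilisation 30 min | signal = Phosphate-binding colour reagent, absorbance read at 630 nm | measure = % inhibition at 20 µM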
LMPTP block = LMPTP phosphatase inhibitors, primary screen, biochemical, fluorescence intensity, uHTS; actives 0.22% (n = 360,000); AID 651560, 2012; recombinant LMPTP-A, OMFP fluorogenic substrate; Low molecular weight phosphotyrosine protein phosphatase (Homo sapiens), P24666; inhibition, % at 20 µM;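 active = compounds that cut the enzyme signal by at least half of the control window in the single-dose screen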;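 also: plate controls were DMSO wells with enzyme plus substrate for no effect and substrate without enzyme for full effect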
Target sequence (P24666 whole entry, looked up): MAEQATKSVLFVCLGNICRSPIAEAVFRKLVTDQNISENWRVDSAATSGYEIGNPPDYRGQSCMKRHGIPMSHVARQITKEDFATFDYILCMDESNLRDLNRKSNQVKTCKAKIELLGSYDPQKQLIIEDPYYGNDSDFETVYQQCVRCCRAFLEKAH
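Material: LMPTP-A; amount: 0.625 nM enzyme; doses: single 20 µM dose; times: reaction 50 min, room temperature, dark; technique: fluorescence intensity of OMFP turnover product; benchmarks: no-enzyme and uninhibited controls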
CASP6 VEID inh = human caspase-6 inhibitors, primary screen, biochemical, VEID-R110 fluorescence, single point, set 2; P55212; purified caspase-6, Z-VEID-R110 cleavage fluorescence; inhibition, % at 12.5 µM; actives 0.53% (n = 350,000); AID 686996, 2013;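 active = mean inhibition across replicates at least about 35%, with every replicate also reaching that limit, limit read from the data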;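 also: 0% = median of neutral control wells and 100% = no fluorescence left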
Target sequence (P55212 24-179 limits assumed): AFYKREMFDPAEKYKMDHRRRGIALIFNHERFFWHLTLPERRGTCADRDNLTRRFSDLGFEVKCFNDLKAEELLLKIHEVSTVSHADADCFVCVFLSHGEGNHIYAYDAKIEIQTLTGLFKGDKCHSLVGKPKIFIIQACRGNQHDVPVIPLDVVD
Target sequence (P55212 194-293 limits assumed): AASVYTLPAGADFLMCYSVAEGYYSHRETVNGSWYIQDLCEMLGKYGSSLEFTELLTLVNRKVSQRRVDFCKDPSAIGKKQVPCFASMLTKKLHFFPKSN
Beacon interf DR = spectral interference with molecular beacon fluorescence, dose response, artefact control for DNMT1 inhibitor project, biochemical, fluorescent molecular beacon; shares compounds with DNMT1 block; spectral interference counter-screen; IC50, µM; 200 tested, under 10 active; call rule not given here
DNMT1 inh conf = DNMT1 methyltransferase inhibitor retest, confirmation, biochemical, molecular beacon, fluorescence, single concentration; shares compounds with DNMT1 block; DNMT1 molecular beacon HinP1I cleavage; inhibition, % at 10 µM; actives 8% (n = 2,300); AID 602385, 2012;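 active = average inhibition of at least 30% in the single-concentration confirmation test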
DNMT1 interf = counter-screen for DNMT1 inhibitors: spectral interference. shares compounds with DNMT1 block. DNMT1 molecular beacon spectral interference counterscreen, fluorescence 485/520. activation (fluorescence interference), % at 10 µM. actives 1% (n = 2,300);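 active = activation of at least 30% at 10 µM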;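 also: DNMT1 catalytic domain with a HinP1I cleavage step and a FAM/dabcyl DNA beacon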
Active calls of the source: *; . = no result given; ! = repeats disagree.

SMILES | DNMT1 block | SUMO1 PPI mod | STEP block | Scp1 inh | LMPTP block | CASP6 VEID inh | DNMT1 inh conf | DNMT1 interf | others
COc1ccc2oc(C(=O)Nc3ccc(N4CCOCC4)cc3)c(C)c2c1 | 50.6* | 2.3 | 1.5 | 14.8 | 2.3 | 4.6 | 21.2 | 1.6
CCOc1ccc(N(CC(=O)Nc2ccc(C)cc2C)S(C)(=O)=O)cc1 | 71.0* | -3.1 | -0.7 | 0.4 | -1.8 | 1.9 | -2.5 | 0.2
O=C(N/N=C/c1ccc(OC(=O)c2cccc(Br)c2)cc1)c1cccnc1 | 40.5 | 8.9 | 6.5 | 6.5 | 8.4 | . | . | .
Cc1ccc2nc(N3C(=O)C(O)=C(C(=O)c4ccco4)C3c3ccc(C)o3)sc2c1 (stereo not given) | 23.5 | -4.3 | 7.6 | 8.9 | 3.1 | -0.1 | . | .
CC(=O)c1c(C)oc2c1cc(NS(=O)(=O)c1ccc(C(=O)O)cc1)c1ccccc12 | -2.1 | 14.2 | 1.5 | 5.3 | -0.5 | 14.8 | . | .
O=C(C[C@H]1C=C[C@H](NC(=O)c2ccncc2)[C@@H](CO)O1)NCC1CC1 | . | . | . | . | . | 3.2 | . | .
O=C(Nc1ccc(Oc2ccccc2)cc1)c1csc(COCCO)n1 | 63.9* | 4.7 | 0.3 | . | 0.3 | -5.8 | 1.4 | 3.4
CCOC(=O)c1ccc(NC(=O)C2CCN(S(=O)(=O)CC)CC2)cc1 | 21.2 | 2.2 | -2.8 | -1.1 | -2.6 | . | . | .
COC(=O)c1sc(N2C(=O)c3oc4ccccc4c(=O)c3C2c2cccs2)nc1C (stereo not given) | 60.1* | -11.2 | -2.8 | 1.1 | -2.3 | . | 1.6 | -3.0
COc1cc2c(C#N)c(N3CCCC3)nc(N)c2c(N)n1 | 99.2* | 55.5* | 18.0 | -0.5 | 28.8 | 96.4*! | 2.8 | 3.5
Cc1ccc(-c2csc(C3=C(O)CN(NC(=O)c4ccc([N+](=O)[O-])cc4)C3=N)n2)cc1 | 36.4 | -0.5 | 3.7 | 22.9 | 13.5 | -0.6 | . | .
O=[N+]([O-])c1ccc(N/N=C/c2ccc(O)c(O)c2O)c(S(=O)(=O)N2CCOCC2)c1 | 62.4* | 22.4 | 6.0 | 3.4 | 66.5* | 7.5 | -1.9 | -1.2
C=CCC1NS(=O)(=O)OCC1C(C)C (stereo not given) | 50.5* | 2.8 | -1.6 | 6.2 | 2.0 | -0.7 | 1.4 | 1.1
NC(=O)CC(NC(=O)Cc1cccc2ccccc12)c1ccc(NC2CCCCCCC2)c([N+](=O)[O-])c1 (stereo not given) | 59.6* | -0.3 | 3.2 | -0.2 | 1.4 | -1.9 | 1.1 | 5.8
C[C@H]1CN([C@@H](C)CO)C(=O)c2cc(-c3ccccc3F)cnc2O[C@@H]1CN(C)C(=O)c1ccccn1 | . | . | . | . | . | -1.4 | . | .
COc1cccc(-c2cc(=O)c3cc(NC(=O)c4ccc(Cl)cc4)ccc3[nH]2)c1 | 65.5* | 2.3 | 1.9 | 7.9 | -0.9 | 0.6 | -0.5 | -0.9
Cc1cc(C)c(NC(=O)COC(=O)c2ccc([N+](=O)[O-])s2)c(C)c1 | -12.0 | 5.5 | -4.2 | -4.9 | -1.1 | . | . | .
Cc1ccc(Nc2nc(=O)c3cc([N+](=O)[O-])ccc3s2)cc1 | 59.0* | -20.4 | 4.1 | 29.2 | 14.1 | -1.0 | 0.8 | -3.8
Cc1cc(C)cc(OCC(=O)N/N=C/c2ccco2)c1 | -1.4 | -7.9 | -2.0 | -10.4 | 0.2 | -2.1 | . | .
COC(=O)c1sc(NC(=O)/C=C/c2ccc(C)cc2)nc1C | -5.8 | -3.4 | -0.8 | -3.9 | 16.0 | . | . | .
COc1ccc(CCn2c(N)c(C(=O)NCc3ccco3)c3nc4ccccc4nc32)cc1OC | 54.2* | 43.9* | 3.0 | -5.5 | 5.1 | . | 8.6 | 8.8
CCCCC1CCC(C(=O)N(CCOC)c2c(N)n(CCCC)c(=O)[nH]c2=O)CC1 (stereo not given) | 0.1 | 5.7 | -1.8 | -4.0 | -0.9 | 1.1 | . | .
COCc1cc(=O)n2[nH]c(-c3ccsc3-n3c(C)ccc3C)cc2n1 | 68.3* | 44.9* | -4.6 | -2.3 | 2.4 | . | 2.0 | -0.6
CN(CC(=O)Nc1ccccc1Cl)C(=O)COC(=O)c1cccs1 | 3.1 | -1.4 | -1.9 | 7.3 | -0.8 | 0.4 | . | .
Cc1cc(N2CCCC2)ccc1NC(=O)COc1ccccc1 | 63.7* | -12.9 | -1.3 | -6.9 | 25.1 | -0.5 | 1.7 | 0.7
SMILES | DNMT1 block | SUMO1 PPI mod | STEP block | Scp1 inh | LMPTP block | CASP6 VEID inh | DNMT1 inh conf | DNMT1 interf | others
O=C(O)C/C(=C\c1cc(Cl)c2c(c1)OCO2)c1nc2ccccc2s1 | 52.9* | -12.7 | 0.0 | 27.6 | 10.2 | 60.0* | 16.5 | 7.8
Cc1ccccc1NC(=O)COC(=O)c1ccc(CSc2ccc(Cl)cc2)cc1 | 52.1* | -1.3 | 1.3 | -7.6 | -1.2 | -1.2 | 3.7 | 5.6
Cc1cc(C(=O)N/N=C/c2cc(Br)ccc2OC(=O)c2ccccc2Cl)n[nH]1 | 29.8 | 2.0 | 5.2 | -7.1 | 6.3 | 4.8 | . | .
CCCNC(=O)c1ccc2c(=O)n3c(-c4ccc(C)cc4)csc3nc2c1 | 53.4* | -19.5 | 1.1 | 4.9 | -1.7 | 8.3 | 12.5 | -1.6
Cc1ccc(S(=O)(=O)Nc2ccc(NC(=O)CN3CCCCC3)cc2)cc1 | -1.0 | -1.4 | 0.9 | 3.6 | -1.4 | . | . | .
C[C@@H]1CN([C@H](C)CO)C(=O)c2cc(C3=CCCC3)cnc2O[C@H]1CN(C)C(=O)c1ccc(F)cc1 | . | . | . | . | . | 0.9 | . | .
CC(=O)Nc1ccc(SCC(=O)c2ccc(Br)s2)cc1 | -9.6 | -19.0 | 3.2 | -0.6 | 1.7 | -1.6 | . | .
CC1(OC(=O)C2CCCC2)C(=O)C=C2C=C(c3ccsc3)N(Cc3ccco3)C=C2C1=O (stereo not given) | 62.1* | -3.3 | 1.4 | 7.1 | 5.3 | . | -1.4 | -0.6
CC(=O)[C@@]1(O)CC[C@H]2[C@@H]3C[C@H](C)C4=CC(=O)C=C[C@]4(C)[C@@]3(F)[C@@H](O)C[C@@]21C | 79.7* | -3.2 | -0.3 | -6.3 | -1.7 | 1.9 | 3.5 | 5.0
O=C1/C(=C/c2cccnc2)SC(=S)N1c1ccccc1 | -2.5 | -7.9 | 0.4 | -2.8 | 0.4 | 0.4 | . | .
CSC1=NSC2=NC(=O)/C(=C/c3coc4ccc(O)cc4c3=O)C(=N)N12 | 82.3* | 41.7* | -79.9 | 22.3 | 5.7 | 39.9* | 12.9 | -2.6

Bioassay records (PubChem)
